Here are results for ten compounds from ChEMBL document CHEMBL2034896, “Terpenoids from Chloranthus serratus and their anti-inflammatory activities” (J Nat Prod, 2012).

The test concerns RAW264.7. Description: Antiinflammatory activity in mouse RAW264.7 cells assessed as inhibition of LPS-stimulated nitric oxide production pretreated for 2 hrs before LPS challenge measured after 18 hrs by Griess method. It counts as functional, cell-based. The method in brief: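 Murine RAW264.7 macrophages are stimulated with LPS, and NO released into the medium is measured. The read-out is an IC50.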
In general terms: Nitrite, measured by Griess reagent, commonly stands in for NO production.
For orientation: IC50 means the concentration that inhibits the measured activity by half. In the case of `CCO[C@]12OC(=O)C(C)=C1C1=C3[C@@](C)(C2=O)[C@@H]2C[C@@H]2[C@@]3(O)C[C@@H]2[C@]13OC(=O)C1=C3C[C@H]3[C@](O)(COC(=O)/C(C)=C/COC(=O)CCC(=O)OC1)[C@H]1C[C@H]1[C@]23C`, the IC50 is above 10 µM.
Consider `CC1=C2C[C@@H]3[C@](C)(CCC[C@]3(C)O)C[C@@H]2OC1=O`, for which the IC50 was above 10 µM.
Under `C=C1C[C@@H](O)[C@H]2C(C)(C)[C@@H](O)CC[C@]2(C)[C@H]1C/C=C(\C)C=O` stands above 10 µM; under `C=C1CC[C@@H]2[C@](C)(O)C[C@@]3(O)OC(=O)C(C)=C3[C@@]2(O)C1`, above 10 µM.
Take `CC1=C2C[C@@H]3[C@](C)(CCC[C@]3(C)O)C[C@]2(O)OC1=O`: the IC50 was above 10 µM.
Regarding `COC(=O)/C(C)=C1\C(=O)[C@H](O)[C@]2(C)C3=C(C[C@@H]4[C@]5(OC(=O)C6=C5C[C@H]5[C@](O)(COC(=O)/C(C)=C/COC(=O)CCC(=O)OC6)[C@H]6C[C@H]6[C@]45C)[C@H]31)[C@H]1C[C@H]12` [SHIZUKAOL B], the IC50 is 0.15 µM.
Under `C=C1CC[C@H]2C(C)(C)[C@@H](O)CC[C@]2(C)[C@H]1C/C=C(\C)C=O` stands above 10 µM; under `CC1=C2C3=C4C(=C[C@@H]5[C@]36OC(=O)C3=C6C[C@H]6[C@](O)(COC(=O)/C(C)=C/COC(=O)CCC(=O)OC3)[C@H]3C[C@H]3[C@]56C)[C@H]3C[C@H]3[C@]4(C)[C@@H](O)[C@@]2(O)OC1=O`, 0.22 µM; under `COC(=O)/C(C)=C1/C(=O)[C@H](O)[C@]2(C)C3=C1[C@]14OC(=O)C(COC(C)=O)=C1C[C@H]1C[C@H]5C[C@H]5[C@]1(C)[C@@H]4C[C@]3(O)[C@H]1C[C@H]12` [SHIZUKAOL D], 7.22 µM.
Under `C[C@@H]1C[C@H]2[C@@H]3CCC4=CC(=O)C=C[C@]4(C)[C@@]3(F)[C@@H](O)C[C@]2(C)[C@@]1(O)C(=O)CO` [DEXAMETHASONE] stands 0.47 µM.
